The values that follow come from ChEMBL document CHEMBL3616366, “Design, synthesis and biological activity of new amides derived from 3-methyl-3-phenyl-2,5-dioxo-pyrrolidin-1-yl-acetic acid” (Eur J Med Chem, 2015).

The test system of data set [1] is Mus musculus. Put plainly: Antinociceptive activity in albino CD-1 mouse assessed as reduction in licking and biting time during phase 2 at 97.51 mg/kg, ip administered 30 mins prior to formalin challenge measured between 15.0 to 30.0 mins relative to control. In kind it is functional. Also on record: scale not given: the % may be the effect or the level left.
Data set [2] relates to Vibrio harveyi. Briefly: Antimutagenic activity in Vibrio harveyi BB7 assessed as inhibition of nitroquinoline-N-oxide-induced revertant colonies. In kind it is functional. In a few lines: (§1)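 Revertants induced by 4-nitroquinoline-N-oxide (final 40 ng/ml) with versus without test compound; TA100 at 37 °C, V. harveyi strains at 30 °C in BOSS medium. Three independent repetitions; inhibition % = 100 − (R1/R2 × 100); 25–40% moderate, ≥40% strong.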

Data set [3] relates to Mus musculus. Put plainly: Anticonvulsant activity in albino CD-1 mouse assessed as protection against subcutaneous pentylenetetrazole-induced seizure at 30 to 300 mg/kg, ip measured after 0.5 hrs. In kind it is functional. In a few lines: (§2)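 Male CD-1 mice given compound i.p. (0.5% methylcellulose suspension) at 30, 100, 300 mg/kg, four per group; pentylenetetrazole 85 mg/kg s.c. at 0.5 or 2 h. Absence of clonic convulsions (≥5 s) over 30 min observation counts as protection. Minimum active dose reported.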

A short description of data set [4]: Neurotoxicity in ip dosed albino CD-1 mouse assessed as motor impairment by rotarod test. In kind it is toxicity, organism-based. The following applies: in vivo. In a few lines: (§3)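 Quantitative work at time of peak effect previously estimated in screening; groups of six mice given various i.p. doses until ≥3 points within 10–90% seizure protection (MES or scPTZ) or minimal motor impairment on rotarod (10 rpm, failure to hold ≥1 min).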

Data set [5] has as its system Mus musculus. Briefly: Anticonvulsant activity in ip dosed albino CD-1 mouse assessed as protection against subcutaneous pentylenetetrazole-induced seizure measured as time to peak effect. Format: functional. In a few lines:
as §3

Data set [6] is filed under the species Rattus norvegicus. Put plainly: Displacement of [3H]BTX from voltage-sensitive sodium channel site2 in rat cerebral cortex at 100 uM measured after 60.0 mins by scintillation counting. Format: tissue-based.
Data set [7] is described as follows: Protective index, ratio of TD50 for neurotoxicity in ip dosed albino CD-1 mouse to ED50 for anticonvulsant activity in ip dosed maximal electoshock-induced seizure albino CD-1 mouse model. In kind it is toxicity, organism-based. The following applies: in vivo, read-out: Ratio TD50/ED50. In a few lines:
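Protective index computed as TD50 (rotarod) divided by ED50 (MES or scPTZ), both from probit analysis on groups of six i.p.-dosed mice.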

Data set [8] has as its system Mus musculus. Put plainly: Neurotoxicity in albino CD-1 mouse assessed as motor impairment at 30 to 300 mg/kg mg/kg, ip measured after 0.5 hrs by rotarod test. Particulars: in vivo. In kind it is toxicity, organism-based. In a few lines:
(§4)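 Rotarod in male CD-1 mice at 0.5 and 2 h after i.p. 30, 100 or 300 mg/kg (methylcellulose suspension); motor impairment = inability to keep balance on rod turning at 10 rpm for at least 1 min. Minimum neurotoxic dose reported.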

In data set [9] the test system is Mus musculus. Put plainly: Antinociceptive activity in albino CD-1 mouse assessed as reduction in licking and biting time during phase 2 at 97.51 mg/kg, ip administered 30 mins prior to formalin challenge measured between 25.0 to 30.0 mins relative to control. Format: functional. Also on record: scale not given: the % may be the effect or the level left.
The subject of data set [10] is Mus musculus. Briefly: Antinociceptive activity in albino CD-1 mouse assessed as reduction in licking and biting time during phase 2 at 97.51 mg/kg, ip administered 30 mins prior to formalin challenge measured between 20.0 to 25.0 mins relative to control. Also noted: scale not given: the % may be the effect or the level left. In kind it is functional.
Data set [11] relates to Salmonella typhimurium. Briefly: Mutagenic activity in Salmonella typhimurium TA100 assessed as mutagenicity index at 40 ng/ml by Ames test. In kind it is toxicity, organism-based. The following applies: salmonella enterica subsp. enterica serovar typhimurium. In a few lines: (§5)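 Ames TA100 liquid pre-incubation (minimal medium, 37 °C) and V. harveyi assay (BOSS medium, 30 °C); test at 40 ng/ml, triplicate. Mutagenic index = induced revertants / spontaneous revertants (DMSO control); M.I. ≥2 considered mutagenic.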

Data set [12] has as its system Vibrio harveyi. Briefly: Mutagenic activity in Vibrio harveyi BB7XM assessed as mutagenicity index at 40 ng/ml. The following applies: in vivo. Format: organism-based. In a few lines: as §5
Data set [13] has as its system Salmonella typhimurium. Briefly: Antimutagenic activity in Salmonella typhimurium TA100 assessed as inhibition of nitroquinoline-N-oxide-induced revertant colonies by Ames test. In kind it is functional, Salmonella enterica subsp. enterica serovar Typhimurium. In a few lines:
as §1

Data set [14] relates to Vibrio harveyi. Briefly: Mutagenic activity in Vibrio harveyi BB7 assessed as mutagenicity index at 40 ng/ml. Format: organism-based. Particulars: in vivo. In a few lines:
as §5

Data set [15] relates to Mus musculus. Briefly: Anticonvulsant activity in albino CD-1 mouse assessed as protection against maximal electroshock-induced seizure at 30 to 300 mg/kg, ip measured after 2.0 hrs. Particulars: CD-1, ip, read-out: MED. In kind it is functional. In a few lines:
(§6)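 Male CD-1 mice (16–26 g), compound suspended in 0.5% methylcellulose/water, i.p. at 30, 100, 300 mg/kg; four mice per group, each used once. Electroconvulsion by electrical stimulus 0.2 s at 50 Hz; protection scored at 0.5 and 2 h. Value is minimum dose showing activity.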

Data set [16] deals with Mus musculus. Briefly: Neurotoxicity in albino CD-1 mouse assessed as motor performance by measuring time spent in chimney at 97.51 mg/kg, ip administered 30 mins prior to chimney test (reference value: 6.29 +/- 2.48 sec). In kind it is toxicity, organism-based. The following applies: in vivo.
The subject of data set [17] is Vibrio harveyi. Briefly: Antimutagenic activity in Vibrio harveyi BB7XM assessed as inhibition of nitroquinoline-N-oxide-induced revertant colonies. Format: functional. In a few lines:
as §1

The subject of data set [18] is Mus musculus. Put plainly: Neurotoxicity in albino CD-1 mouse assessed as motor impairment at 30 to 300 mg/kg mg/kg, ip measured after 2 hrs by rotarod test. In kind it is toxicity, organism-based. Particulars: in vivo. In a few lines:
as §4

Data set [19] has as its system Mus musculus. Briefly: Anticonvulsant activity in ip dosed albino CD-1 mouse assessed as protection against 6 Hz current-induced seizure measured after 0.5 hrs. The following applies: CD-1, ip, read-out: MED. Format: functional. In a few lines:
(§7)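 6-Hz psychomotor test: corneal stimulation 32 mA, 0.2 ms monopolar rectangular pulses at 6 Hz for 3 s, mice restrained then released to observation cage. Protected if normal exploratory behaviour resumes within 10 s. Doses 30, 100, 300 mg/kg i.p.; read at 0.5 and 2 h; minimum active dose.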

For data set [20], the system named is Mus musculus. Put plainly: Anticonvulsant activity in albino CD-1 mouse assessed as protection against maximal electroshock-induced seizure at 30 to 300 mg/kg, ip measured after 0.5 hrs. Format: functional. Particulars: CD-1, ip, read-out: MED. In a few lines:
as §6

Data set [21] deals with Mus musculus. Put plainly: Anticonvulsant activity in albino CD-1 mouse assessed as protection against subcutaneous pentylenetetrazole-induced seizure at 30 to 300 mg/kg, ip measured after 2.0 hrs. In kind it is functional. In a few lines: as §2
Data set [22] concerns Mus musculus. Put plainly: Antinociceptive activity in albino CD-1 mouse assessed as reduction in licking and biting time during phase 1 at 97.51 mg/kg, ip administered 30 mins prior to formalin challenge relative to control. In kind it is functional. Also on record: scale not given: the % may be the effect or the level left.
Data set [23] deals with Mus musculus. Put plainly: Antinociceptive activity in albino CD-1 mouse assessed as reduction in licking and biting time during phase 2 at 97.51 mg/kg, ip administered 30 mins prior to formalin challenge measured between 15.0 to 20.0 mins relative to control. Format: functional. Also noted: scale not given: the % may be the effect or the level left.
For data set [24], the system named is Mus musculus. Briefly: Anticonvulsant activity in ip dosed albino CD-1 mouse assessed as protection against maximal electroshock-induced seizure. Format: functional. The following applies: CD-1, ip. In a few lines:
as §3

Data set [25] deals with Mus musculus. Put plainly: Anticonvulsant activity in ip dosed albino CD-1 mouse assessed as protection against 6 Hz current-induced seizure measured after 2.0 hrs. In kind it is functional. In a few lines:
as §7

In data set [26] the test system is Mus musculus. Briefly: Anticonvulsant activity in ip dosed albino CD-1 mouse assessed as protection against maximal electroshock-induced seizure measured as time to peak effect. In kind it is functional. In a few lines: as §3
Data set [27] concerns Mus musculus. Briefly: Antinociceptive activity in albino CD-1 mouse assessed as reduction in licking and biting time during phase 1 at 104.11 mg/kg, ip administered 2.0 hrs prior to formalin challenge relative to control. In kind it is functional. Also on record: scale not given: the % may be the effect or the level left.
The subject of data set [28] is Mus musculus. Briefly: Antinociceptive activity in albino CD-1 mouse assessed as reduction in licking and biting time during phase 2 at 104.11 mg/kg, ip administered 2.0 hrs prior to formalin challenge measured between 20.0 to 25.0 mins relative to control. Also noted: scale not given: the % may be the effect or the level left. In kind it is functional.
Data set [29] relates to Mus musculus. Briefly: Antinociceptive activity in albino CD-1 mouse assessed as reduction in licking and biting time during phase 2 at 104.11 mg/kg, ip administered 2.0 hrs prior to formalin challenge measured between 15.0 to 30.0 mins relative to control. In kind it is functional. Also on record: scale not given: the % may be the effect or the level left.
For data set [30], the system named is Mus musculus. Briefly: Antinociceptive activity in albino CD-1 mouse assessed as reduction in licking and biting time during phase 2 at 104.11 mg/kg, ip administered 2.0 hrs prior to formalin challenge measured between 15.0 to 20.0 mins relative to control. In kind it is functional. Also on record: scale not given: the % may be the effect or the level left.

In data set [31] the test system is Mus musculus. Put plainly: Neurotoxicity in albino CD-1 mouse assessed as motor performance by measuring time spent in chimney at 104.11 mg/kg, ip administered 2.0 hrs prior to chimney test (reference value: 6.29 +/- 2.48 sec). In kind it is toxicity, organism-based. The following applies: in vivo.

The source made the active and inactive calls.

As to `COc1ccccc1N1CCN(C(=O)CN2C(=O)CC(C)(c3ccccc3)C2=O)CC1` (centres undefined), the Activity stood at 99.3% in data set [1]; 98% in [9]; 100% in data set [10]; 85.5% in data set [22]; 100% in data set [23]. Further, the entries for the “inhibition (INH)” value in data set [2], in [13] and in data set [17] were 45%, 42% and 51%, respectively. Moreover, the MED entry in data set [3], in data set [21] and in data set [25] was “inactive” each time. Moreover, in data set [4], the TD50 was 240 mg/kg. The figures for the Time in [5], in data set [16] and in data set [26] were 0.5 h, 8.43 s and 0.5 h, respectively. The same compound yielded an inhibition in [6] of 44.6%. Besides, the selectivity ratio in data set [7] was 2.46. Moreover, the MTC in data set [8] and in data set [18] was 300 mg/kg each time. For the same compound, the Activity_index in [11] is given as 0.6; in [12], 0.9; in data set [14], 1.2. Further, the minimal effective dose in data set [15] is 300 mg/kg; in data set [19] it was 100 mg/kg; in data set [20] it was 100 mg/kg. Also, the ED50 in data set [24] is 97.5 mg/kg.

In the case of `CC1(c2ccccc2)CC(=O)N(CC(=O)N2CCN(c3ccc(F)cc3)CC2)C1=O` (centres undefined), the Activity is on record as 60% in data set [27], 95% in data set [28], 82.3% in data set [29] and 95% in [30]. For the same compound, the MED entry in data set [3] and in [21] was “inactive” throughout. Further, in data set [4], the TD50 turned out to be 248 mg/kg. Further, the Time worked out at 2 h in data set [5], 2 h in [26] and 6.14 s in data set [31]. Besides, the selectivity ratio in data set [7] turned out to be 2.37. The MTC in data set [8] and in data set [18] was 300 mg/kg in each case. The minimal effective dose stood at 100 mg/kg in [15]; 300 mg/kg in data set [19]; 100 mg/kg in [20]; 300 mg/kg in [25] (CD-1, ip, read-out: MED). Also, the ED50 in data set [24] turned out to be 104 mg/kg.
